Target: Human integrin αvβ3 receptor (Homo sapiens, UniProt P05106+P06756)
Format: binding
Conditions: for IC50: SD; for increase of IC50 compared to the free ligand 1: αvβ3, biotinylated vitronectin binding, from Table 1
Summary of the method: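 Immobilized integrin αvβ3 incubated with test compound at graded concentrations (10−12 to 10−5) together with biotinylated vitronectin (1 μg mL−1); bound vitronectin measured. IC50 taken from the inhibition of vitronectin binding, reported as arithmetic mean ± SD of triplicate determinations.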

Sequence of Human integrin αvβ3 receptor (P06756 31-992 limits assumed): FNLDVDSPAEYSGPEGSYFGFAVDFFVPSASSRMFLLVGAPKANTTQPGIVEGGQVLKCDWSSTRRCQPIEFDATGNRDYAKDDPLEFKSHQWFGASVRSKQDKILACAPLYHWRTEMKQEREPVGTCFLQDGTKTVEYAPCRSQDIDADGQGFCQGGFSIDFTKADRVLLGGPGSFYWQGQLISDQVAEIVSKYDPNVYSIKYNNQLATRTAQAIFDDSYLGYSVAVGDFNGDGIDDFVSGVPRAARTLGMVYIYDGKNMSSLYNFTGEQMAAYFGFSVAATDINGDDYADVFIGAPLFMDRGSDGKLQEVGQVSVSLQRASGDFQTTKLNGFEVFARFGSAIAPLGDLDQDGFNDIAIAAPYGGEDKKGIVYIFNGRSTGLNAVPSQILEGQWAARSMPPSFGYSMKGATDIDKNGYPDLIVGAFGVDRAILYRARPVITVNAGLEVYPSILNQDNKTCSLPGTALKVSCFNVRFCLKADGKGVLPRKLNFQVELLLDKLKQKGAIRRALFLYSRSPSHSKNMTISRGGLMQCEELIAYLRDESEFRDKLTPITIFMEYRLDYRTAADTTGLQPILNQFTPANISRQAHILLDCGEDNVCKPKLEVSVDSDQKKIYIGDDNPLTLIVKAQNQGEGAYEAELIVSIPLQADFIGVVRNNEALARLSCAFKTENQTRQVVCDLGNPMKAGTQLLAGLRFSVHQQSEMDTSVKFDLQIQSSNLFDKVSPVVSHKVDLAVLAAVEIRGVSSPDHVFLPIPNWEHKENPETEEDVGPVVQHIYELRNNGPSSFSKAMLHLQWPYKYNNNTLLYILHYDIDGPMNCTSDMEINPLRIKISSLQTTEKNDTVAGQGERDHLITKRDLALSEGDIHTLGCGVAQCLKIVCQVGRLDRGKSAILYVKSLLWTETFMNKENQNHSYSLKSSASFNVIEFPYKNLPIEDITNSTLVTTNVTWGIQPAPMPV
Sequence of Human integrin αvβ3 receptor (P05106 27-718 limits assumed): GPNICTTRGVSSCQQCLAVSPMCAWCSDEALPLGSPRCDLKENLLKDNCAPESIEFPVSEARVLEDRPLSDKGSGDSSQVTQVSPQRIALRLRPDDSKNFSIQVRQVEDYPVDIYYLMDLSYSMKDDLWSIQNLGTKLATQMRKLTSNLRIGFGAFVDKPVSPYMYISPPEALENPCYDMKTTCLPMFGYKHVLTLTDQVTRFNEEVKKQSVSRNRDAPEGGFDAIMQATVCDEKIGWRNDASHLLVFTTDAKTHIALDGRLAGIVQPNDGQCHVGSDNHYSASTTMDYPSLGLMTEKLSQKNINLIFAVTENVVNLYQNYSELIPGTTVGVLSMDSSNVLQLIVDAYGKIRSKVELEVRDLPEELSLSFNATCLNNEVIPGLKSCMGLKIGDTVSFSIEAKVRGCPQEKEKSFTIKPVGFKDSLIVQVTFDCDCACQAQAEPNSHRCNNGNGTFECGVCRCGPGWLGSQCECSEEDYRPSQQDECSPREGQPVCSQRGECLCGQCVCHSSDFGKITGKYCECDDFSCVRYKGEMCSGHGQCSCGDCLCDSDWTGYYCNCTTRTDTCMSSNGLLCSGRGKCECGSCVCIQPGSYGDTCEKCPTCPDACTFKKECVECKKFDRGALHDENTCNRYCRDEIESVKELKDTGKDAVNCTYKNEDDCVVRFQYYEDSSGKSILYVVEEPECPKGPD

| SMILES | IC50 | increase of IC50 compared to the free ligand 1 |
| --- | --- | --- |
| CC(=O)O[C@H]1C(=O)[C@@]2(C)[C@H]([C@H](OC(=O)c3ccccc3)[C@]3(O)C[C@H](OC(=O)[C@H](OC(=O)N(C)CCN(C)C(=O)OCc4ccc(NC(=O)[C@H](C)NC(=O)[C@@H](NC(=O)Cc5cc(OCCNC(=O)Cc6cc(OCc7cn(CCOCCOCCOCCOCC(=O)NCc8ccc(CN9C(=O)[C@H]%10CC(=O)N[C@@H](CCCNC(=N)N)C(=O)NCC(=O)N[C@@H](CC(=O)O)C(=O)NC[C@H]9C(=O)N%10)cc8)nn7)cc(OCc7cn(CCOCCOCCOCCOCC(=O)NCc8ccc(CN9C(=O)[C@H]%10CC(=O)N[C@@H](CCCNC(=N)N)C(=O)NCC(=O)N[C@@H](CC(=O)O)C(=O)NC[C@H]9C(=O)N%10)cc8)nn7)c6)cc(OCCNC(=O)Cc6cc(OCc7cn(CCOCCOCCOCCOCC(=O)NCc8ccc(CN9C(=O)[C@H]%10CC(=O)N[C@@H](CCCNC(=N)N)C(=O)NCC(=O)N[C@@H](CC(=O)O)C(=O)NC[C@H]9C(=O)N%10)cc8)nn7)cc(OCc7cn(CCOCCOCCOCCOCC(=O)NCc8ccc(CN9C(=O)[C@H]%10CC(=O)N[C@@H](CCCNC(=N)N)C(=O)NCC(=O)N[C@@H](CC(=O)O)C(=O)NC[C@H]9C(=O)N%10)cc8)nn7)c6)c5)C(C)C)cc4)[C@@H](NC(=O)c4ccccc4)c4ccccc4)C(C)=C1C3(C)C)[C@]1(OC(C)=O)CO[C@@H]1C[C@@H]2O [compound 9, (cyclo[DKP‐RGD])4‐Val‐Ala‐PTX] | 1.3 ± 0.3 nM |  |
| CC(=O)O[C@H]1C(=O)[C@@]2(C)[C@H]([C@H](OC(=O)c3ccccc3)[C@]3(O)C[C@H](OC(=O)[C@H](OC(=O)N(C)CCN(C)C(=O)OCc4ccc(NC(=O)[C@H](C)NC(=O)[C@@H](NC(=O)Cc5cc(OCCNC(=O)Cc6cc(OCc7cn(CCOCCOCCOCCOCC(=O)NCc8ccc(CN9C(=O)[C@H]%10CC(=O)N[C@@H](CCCNC(=N)N)C(=O)NCC(=O)N[C@@H](CC(=O)O)C(=O)NC[C@H]9C(=O)N%10)cc8)nn7)cc(OCc7cn(CCOCCOCCOCCOCC(=O)NCc8ccc(CN9C(=O)[C@H]%10CC(=O)N[C@@H](CCCNC(=N)N)C(=O)NCC(=O)N[C@@H](CC(=O)O)C(=O)NC[C@H]9C(=O)N%10)cc8)nn7)c6)cc(OCCNC(=O)c6ccc(OCc7cn(CCOCCOCCOCCOCC(=O)NCc8ccc(CN9C(=O)[C@H]%10CC(=O)N[C@@H](CCCNC(=N)N)C(=O)NCC(=O)N[C@@H](CC(=O)O)C(=O)NC[C@H]9C(=O)N%10)cc8)nn7)cc6)c5)C(C)C)cc4)[C@@H](NC(=O)c4ccccc4)c4ccccc4)C(C)=C1C3(C)C)[C@]1(OC(C)=O)CO[C@@H]1C[C@@H]2O [compound 8, (cyclo[DKP‐RGD])3‐Val‐Ala‐PTX] | 1.2 ± 0.5 nM |  |
| CC(=O)O[C@H]1C(=O)[C@@]2(C)[C@H]([C@H](OC(=O)c3ccccc3)[C@]3(O)C[C@H](OC(=O)[C@H](OC(=O)N(C)CCN(C)C(=O)OCc4ccc(NC(=O)[C@H](C)NC(=O)[C@@H](NC(=O)Cc5cc(OCc6cn(CCOCCOCCOCCOCC(=O)NCc7ccc(CN8C(=O)[C@H]9CC(=O)N[C@@H](CCCNC(=N)N)C(=O)NCC(=O)N[C@@H](CC(=O)O)C(=O)NC[C@H]8C(=O)N9)cc7)nn6)cc(OCc6cn(CCOCCOCCOCCOCC(=O)NCc7ccc(CN8C(=O)[C@H]9CC(=O)N[C@@H](CCCNC(=N)N)C(=O)NCC(=O)N[C@@H](CC(=O)O)C(=O)NC[C@H]8C(=O)N9)cc7)nn6)c5)C(C)C)cc4)[C@@H](NC(=O)c4ccccc4)c4ccccc4)C(C)=C1C3(C)C)[C@]1(OC(C)=O)CO[C@@H]1C[C@@H]2O [compound 7, (cyclo[DKP‐RGD])2‐Val‐Ala‐PTX] | 4 ± 0.1 nM |  |
| CC(=O)O[C@H]1C(=O)[C@@]2(C)[C@H]([C@H](OC(=O)c3ccccc3)[C@]3(O)C[C@H](OC(=O)[C@H](OC(=O)N(C)CCN(C)C(=O)OCc4ccc(NC(=O)[C@H](C)NC(=O)[C@@H](NC(=O)c5ccc(OCc6cn(CCOCCOCCOCCOCC(=O)NCc7ccc(CN8C(=O)[C@H]9CC(=O)N[C@@H](CCCNC(=N)N)C(=O)NCC(=O)N[C@@H](CC(=O)O)C(=O)NC[C@H]8C(=O)N9)cc7)nn6)cc5)C(C)C)cc4)[C@@H](NC(=O)c4ccccc4)c4ccccc4)C(C)=C1C3(C)C)[C@]1(OC(C)=O)CO[C@@H]1C[C@@H]2O [compound 6, cyclo[DKP‐RGD]‐Val‐Ala‐PTX (aromatic scaffold)] | 27.3 ± 9.8 nM | 6 fold |
| CC(=O)O[C@H]1C(=O)[C@@]2(C)[C@H]([C@H](OC(=O)c3ccccc3)[C@]3(O)C[C@H](OC(=O)[C@H](OC(=O)N(C)CCN(C)C(=O)OCc4ccc(NC(=O)[C@H](C)NC(=O)[C@@H](NC(=O)CCc5cn(CCOCCOCCOCCOCC(=O)NCc6ccc(CN7C(=O)[C@H]8CC(=O)N[C@@H](CCCNC(=N)N)C(=O)NCC(=O)N[C@@H](CC(=O)O)C(=O)NC[C@H]7C(=O)N8)cc6)nn5)C(C)C)cc4)[C@@H](NC(=O)c4ccccc4)c4ccccc4)C(C)=C1C3(C)C)[C@]1(OC(C)=O)CO[C@@H]1C[C@@H]2O [compound 5, cyclo[DKP‐RGD]‐Val‐Ala‐PTX (aliphatic scaffold)] | 14.8 ± 3.9 nM | 3 fold |

Reference: paper PMC5656903 (Chemistry (Weinheim an Der Bergstrasse, Germany), 2017)
